Drawing on ChEMBL document CHEMBL1144940 (J Med Chem, 2003), this text covers Ki, EC50 and Activity for 12 compounds.

Assay [1] addresses T1, Melanocortin receptor 5 (Homo sapiens, UniProt P33032). The experiment in a line: Binding affinity against human Melanocortin 5 receptor by gamma-MCH displacement. An outline of the steps: (§1)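 Competition binding on intact HEK293 cells stably expressing the human receptor, seeded 50000 cells/well 48 h earlier. Lysates were gamma-counted. Ki came from competition curves; mean of duplicate experiments in triplicate.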

Assay [2] deals with T1, Melanocortin receptor 5. Kind of assay: Intracellular cAMP accumulation in human Melanocortin 5 receptor functional assay.
Assay [3] concerns the target T2, Melanocortin receptor 4 (Homo sapiens, UniProt P32245). The experiment in a line: Intracellular cAMP accumulation in Melanocortin 4 receptor functional assay. A general note: cAMP levels reflect the balance of adenylyl cyclase and phosphodiesterase activity.
For assay [4], the target named is T3, Melanocortin receptor 3 (Homo sapiens, UniProt P41968). The experiment in a line: Binding affinity against human Melanocortin 3 receptor by gamma-MCH displacement. Put shortly: as §1
T3 sequence (P41968 whole entry): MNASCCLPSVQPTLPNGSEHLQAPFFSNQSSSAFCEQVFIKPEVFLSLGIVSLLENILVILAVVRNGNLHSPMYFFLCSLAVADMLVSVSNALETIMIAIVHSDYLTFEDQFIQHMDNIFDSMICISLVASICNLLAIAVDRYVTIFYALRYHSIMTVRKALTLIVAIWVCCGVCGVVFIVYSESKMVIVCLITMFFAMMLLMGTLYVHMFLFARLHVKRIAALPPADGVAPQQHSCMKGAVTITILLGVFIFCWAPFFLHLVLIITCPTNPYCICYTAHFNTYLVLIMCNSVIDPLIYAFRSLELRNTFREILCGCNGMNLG
For assay [5], the target named is T3, Melanocortin receptor 3. The experiment in a line: Intracellular cAMP accumulation in human Melanocortin 3 receptor functional assay.
Assay [6] addresses T2, Melanocortin receptor 4. The experiment in a line: Binding affinity against Melanocortin 4 receptor by gamma-MCH displacement. Put shortly: as §1
Assay [7] has as its target T2, Melanocortin receptor 4. Kind of assay: Agonist activity against human Melanocortin 4 receptor at 10 uM.

Bridge positions count the residues as written; N and C are the ends. Square brackets hold non-standard residues; d marks the D form. Peptide text beside a SMILES is read from it. Pen = CC(C)(S)[C@H](N)C(=O)O; Nle = CCCC[C@H](N)C(=O)O

T2 sequence (P32245 whole entry): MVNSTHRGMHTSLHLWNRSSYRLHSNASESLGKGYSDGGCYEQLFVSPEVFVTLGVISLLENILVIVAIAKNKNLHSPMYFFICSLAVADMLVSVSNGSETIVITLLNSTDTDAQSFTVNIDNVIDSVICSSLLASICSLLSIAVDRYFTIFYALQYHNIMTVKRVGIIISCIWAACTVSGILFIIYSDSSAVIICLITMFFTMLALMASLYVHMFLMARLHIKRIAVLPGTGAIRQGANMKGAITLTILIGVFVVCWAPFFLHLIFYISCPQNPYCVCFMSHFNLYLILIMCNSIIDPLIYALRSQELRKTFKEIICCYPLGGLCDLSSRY
T1 sequence (P33032 whole entry): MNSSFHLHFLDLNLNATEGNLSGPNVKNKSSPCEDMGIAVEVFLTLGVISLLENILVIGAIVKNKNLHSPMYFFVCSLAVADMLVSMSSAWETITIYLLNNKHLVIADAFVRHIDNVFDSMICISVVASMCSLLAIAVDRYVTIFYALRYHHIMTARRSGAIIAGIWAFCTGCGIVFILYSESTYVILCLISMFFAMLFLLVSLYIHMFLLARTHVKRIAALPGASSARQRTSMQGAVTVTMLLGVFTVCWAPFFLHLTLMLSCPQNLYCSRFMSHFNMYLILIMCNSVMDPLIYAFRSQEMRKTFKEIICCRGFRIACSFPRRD

On to `CC(C)[C@H](NC(=O)[C@@H](N)Cc1ccc(O)cc1)C(=O)N[C@@H]1C(=O)NCC(=O)N[C@@H](Cc2cnc[nH]2)C(=O)N[C@@H](Cc2ccccc2)C(=O)N[C@@H](CCCNC(=N)N)C(=O)N[C@@H](Cc2c[nH]c3ccccc23)C(=O)N[C@H](C(=O)N[C@@H](CCCNC(=N)N)C(=O)N[C@@H](Cc2ccccc2)C(=O)NCC(N)=O)CSSC1(C)C`, for which the Ki at Melanocortin receptor 5 [1] stood at 1.7 µM; on Melanocortin receptor 3 [4], 0.15 µM; on Melanocortin receptor 4 [6], 0.012 µM. Besides, the results for the EC50 at Melanocortin receptor 5 [2], at Melanocortin receptor 4 [3] and on Melanocortin receptor 3 [5] were greater than 10 µM, greater than 10 µM and 0.4 µM, respectively.

For the compound `CC(C)[C@H](NC(=O)[C@@H](N)Cc1ccc(O)cc1)C(=O)N[C@H]1CSSC[C@H](C(=O)N[C@@H](CCCN=C(N)N)C(=O)N[C@@H](Cc2ccccc2)C(=O)NCC(N)=O)NC(=O)[C@H](Cc2c[nH]c3ccccc23)NC(=O)[C@H](CCCN=C(N)N)NC(=O)[C@H](Cc2ccccc2)NC(=O)[C@H](Cc2c[nH]cn2)NC(=O)CNC1=O`, the Ki on Melanocortin receptor 5 [1] was greater than 3.9 µM; at Melanocortin receptor 3 [4], greater than 10 µM; at Melanocortin receptor 4 [6] it was greater than 10 µM. For the same compound, the EC50 on Melanocortin receptor 5 [2], on Melanocortin receptor 4 [3] and on Melanocortin receptor 3 [5] was greater than 10 µM throughout.

For the compound `CCCC[C@H](NC(=O)[C@@H](NC(=O)[C@@H](N)Cc1ccc(O)cc1)C(C)C)C(=O)N[C@@H]1CSSC[C@@H](C(=O)N[C@@H](CCCNC(=N)N)C(=O)N[C@@H](Cc2ccccc2)C(=O)NCC(N)=O)NC(=O)[C@H](Cc2c[nH]c3ccccc23)NC(=O)[C@H](CCCNC(=N)N)NC(=O)[C@H](Cc2ccccc2)NC(=O)[C@H](Cc2cnc[nH]2)NC1=O`, the inhibitory constant (Ki) on Melanocortin receptor 5 [1] turned out to be 0.21 µM; at Melanocortin receptor 3 [4] it was 1.6 µM; at Melanocortin receptor 4 [6], 1.2 µM. Further, the EC50 on Melanocortin receptor 5 [2] turned out to be 0.14 µM; on Melanocortin receptor 4 [3], 0.36 µM; at Melanocortin receptor 3 [5] it was 0.21 µM.

For the compound `CCCC[C@H](NC(=O)[C@@H](NC(=O)[C@@H](N)Cc1ccc(O)cc1)C(C)C)C(=O)N[C@@H]1C(=O)N[C@@H](Cc2c[nH]cn2)C(=O)N[C@@H](Cc2ccccc2)C(=O)N[C@@H](CCCN=C(N)N)C(=O)N[C@@H](Cc2c[nH]c3ccccc23)C(=O)N[C@H](C(=O)N[C@@H](CCCN=C(N)N)C(=O)N[C@@H](Cc2ccccc2)C(=O)NCC(N)=O)CSSC1(C)C` (H-YV[Nle][Pen]HFRWCRFG-NH2; disulfide 4-9), the figures for the Ki at Melanocortin receptor 5 [1], on Melanocortin receptor 3 [4] and at Melanocortin receptor 4 [6] were 0.15 µM, 0.15 µM and greater than 10 µM, respectively. For the same compound, the figures for the 50% effective concentration (EC50) at Melanocortin receptor 5 [2], at Melanocortin receptor 4 [3] and at Melanocortin receptor 3 [5] were 0.074 µM, 0.2 µM and 0.019 µM, respectively.

Regarding `CC(C)[C@H](NC(=O)[C@@H](N)Cc1ccc(O)cc1)C(=O)N[C@H]1CSSC[C@@H](C(=O)N[C@@H](CCCN=C(N)N)C(=O)N[C@@H](Cc2ccccc2)C(=O)NCC(N)=O)NC(=O)[C@H](Cc2c[nH]c3ccccc23)NC(=O)[C@H](CCCN=C(N)N)NC(=O)[C@H](Cc2ccccc2)NC(=O)[C@H](Cc2c[nH]cn2)NC(=O)CNC1=O`, the Ki was 0.21 µM at Melanocortin receptor 5 [1], 0.068 µM at Melanocortin receptor 3 [4] and 0.022 µM on Melanocortin receptor 4 [6]. Moreover, the results for the concentration for a half-maximal effect (EC50) at Melanocortin receptor 5 [2], on Melanocortin receptor 4 [3] and at Melanocortin receptor 3 [5] were 0.45 µM, 0.009 µM and 0.036 µM, respectively.

Regarding `CC(C)[C@H](NC(=O)[C@@H](N)Cc1ccc(O)cc1)C(=O)N[C@H]1CSSC(C)(C)[C@@H](C(=O)N[C@@H](CCCNC(=N)N)C(=O)N[C@@H](Cc2ccccc2)C(=O)NCC(N)=O)NC(=O)[C@H](Cc2c[nH]c3ccccc23)NC(=O)[C@H](CCCNC(=N)N)NC(=O)[C@H](Cc2ccccc2)NC(=O)[C@H](Cc2cnc[nH]2)NC(=O)CNC1=O` (H-YVCGHFRW[Pen]RFG-NH2; disulfide 3-9), the results for the Ki at Melanocortin receptor 5 [1], at Melanocortin receptor 3 [4] and at Melanocortin receptor 4 [6] were 0.48 µM, 0.48 µM and greater than 10 µM, respectively. Also, the EC50 on Melanocortin receptor 5 [2], on Melanocortin receptor 4 [3] and at Melanocortin receptor 3 [5] was greater than 10 µM throughout.

As for `CCCC[C@H](NC(=O)[C@@H](NC(=O)[C@@H](N)Cc1ccc(O)cc1)C(C)C)C(=O)N[C@H]1CSSC[C@@H](C(=O)N[C@@H](CCCNC(=N)N)C(=O)N[C@@H](Cc2ccccc2)C(=O)NCC(N)=O)NC(=O)[C@H](Cc2c[nH]c3ccccc23)NC(=O)[C@H](CCCNC(=N)N)NC(=O)[C@H](Cc2ccccc2)NC(=O)[C@H](Cc2cnc[nH]2)NC1=O`, the inhibition constant Ki on Melanocortin receptor 5 [1] came to 0.027 µM; at Melanocortin receptor 3 [4], 0.0068 µM; at Melanocortin receptor 4 [6] it was 0.0025 µM. The EC50 came out at 0.0032 µM on Melanocortin receptor 5 [2], 0.17 µM on Melanocortin receptor 4 [3] and 0.0042 µM on Melanocortin receptor 3 [5].

The compound `CCCC[C@H](NC(=O)[C@@H](NC(=O)[C@@H](N)Cc1ccc(O)cc1)C(C)C)C(=O)NCC(=O)N[C@@H](Cc1c[nH]cn1)C(=O)N[C@@H](Cc1ccccc1)C(=O)N[C@@H](CCCN=C(N)N)C(=O)N[C@@H](Cc1c[nH]c2ccccc12)C(=O)N[C@@H](CC(=O)O)C(=O)N[C@@H](CCCN=C(N)N)C(=O)N[C@@H](Cc1ccccc1)C(=O)NCC(N)=O` displayed a Ki at Melanocortin receptor 4 [6] of 0.062 µM. On Melanocortin receptor 4 [7], this compound showed an Activity of 105%.

Regarding `CCCC[C@H](NC(=O)[C@@H](NC(=O)[C@@H](N)Cc1ccc(O)cc1)C(C)C)C(=O)N[C@H]1CSSC[C@H](C(=O)N[C@@H](CCCN=C(N)N)C(=O)N[C@@H](Cc2ccccc2)C(=O)NCC(N)=O)NC(=O)[C@H](Cc2c[nH]c3ccccc23)NC(=O)[C@H](CCCN=C(N)N)NC(=O)[C@H](Cc2ccccc2)NC(=O)[C@H](Cc2c[nH]cn2)NC1=O`, the Ki on Melanocortin receptor 5 [1] was 0.22 µM; on Melanocortin receptor 3 [4], 0.24 µM; at Melanocortin receptor 4 [6], greater than 10 µM. Also, the concentration for a half-maximal effect (EC50) at Melanocortin receptor 5 [2] is 0.27 µM; on Melanocortin receptor 4 [3], 0.083 µM; at Melanocortin receptor 3 [5], 0.039 µM.

`CCCC[C@H](NC(=O)[C@@H](NC(=O)[C@@H](N)Cc1ccc(O)cc1)C(C)C)C(=O)NCC(=O)NC(C)(C)C(=O)N[C@@H](Cc1ccccc1)C(=O)N[C@@H](CCCN=C(N)N)C(=O)N[C@H](Cc1ccc2ccccc2c1)C(=O)N[C@@H](CC(=O)O)C(=O)N[C@@H](CCCN=C(N)N)C(=O)N[C@@H](Cc1ccccc1)C(=O)NCC(N)=O`: the inhibitory constant (Ki) at Melanocortin receptor 5 [1] came out at 0.12 µM; at Melanocortin receptor 3 [4], 3.4 µM; at Melanocortin receptor 4 [6], 4.8 µM. Moreover, the concentration giving a half-maximal response (EC50) at Melanocortin receptor 5 [2] was 0.0018 µM; at Melanocortin receptor 4 [3], greater than 10 µM; at Melanocortin receptor 3 [5] it was greater than 10 µM.

In the case of `CCCC[C@H](NC(=O)[C@@H](NC(=O)[C@@H](N)Cc1ccc(O)cc1)C(C)C)C(=O)N[C@H]1CC(=O)NCCCC[C@@H](C(=O)N[C@@H](CCCN=C(N)N)C(=O)N[C@@H](Cc2ccccc2)C(=O)NCC(N)=O)NC(=O)[C@H](Cc2c[nH]c3ccccc23)NC(=O)[C@H](CCCN=C(N)N)NC(=O)[C@H](Cc2ccccc2)NC(=O)[C@H](Cc2c[nH]cn2)NC1=O`, the Ki is 0.0088 µM on Melanocortin receptor 5 [1], 0.0055 µM on Melanocortin receptor 3 [4] and 0.0096 µM on Melanocortin receptor 4 [6]. Moreover, the EC50 on Melanocortin receptor 5 [2] was 0.2 µM; at Melanocortin receptor 4 [3] it was 0.34 µM; on Melanocortin receptor 3 [5], 0.24 µM.

Take `CCCC[C@H](NC(=O)[C@@H](NC(=O)[C@@H](N)Cc1ccc(O)cc1)C(C)C)C(=O)NCC(=O)N[C@@H](Cc1c[nH]cn1)C(=O)N[C@H](Cc1ccc2ccccc2c1)C(=O)N[C@@H](CCCN=C(N)N)C(=O)N[C@@H](Cc1c[nH]c2ccccc12)C(=O)N[C@@H](CC(=O)O)C(=O)N[C@@H](CCCN=C(N)N)C(=O)N[C@@H](Cc1ccccc1)C(=O)NCC(N)=O`: the inhibitory constant (Ki) at Melanocortin receptor 5 [1] turned out to be 0.001 µM; at Melanocortin receptor 3 [4], 0.00081 µM. Moreover, the concentration giving a half-maximal response (EC50) on Melanocortin receptor 3 [5] is greater than 10 µM. On Melanocortin receptor 4 [7], this compound returned an Activity of 100%.

For orientation: Ki means a measure of affinity in units of concentration, obtained from inhibition or displacement. What is called EC50 is the concentration at which the effect is half-maximal. A lower EC50 goes with higher potency in that assay.
